Test results taken from ChEMBL document CHEMBL1146735, “Synthesis and biological activity of macrocyclic taxane analogues” (Bioorg Med Chem Lett, 2004).

Tests used:
[1] = Compound was evaluated for the ratio of IC50 of A2780/tub cell line to that of IC50 of A2780 cell line; format: functional
Summary of the method: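 Resistance ratio: IC50 in the A2780/tub line divided by the IC50 in parental A2780.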

[2] = Compound was evaluated for the median survival time of compound treated mice to that of median survival time of the control mice at a dose of 120 mg/kg/injection
[3] = Compound was evaluated for the ratio of HCT/mdr cell line to that of IC50 of HCT116 cell line; format: functional, HCT-116
Summary of the method: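 Resistance ratio: IC50 in the HCT116/mdr line divided by the IC50 in parental HCT116.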

[4] = test system: HCT-116; experiment: In vitro cytotoxicity against the paclitaxel sensitive human colon carcinoma cell line HCT116; format: functional, cell-based
Summary of the method: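 HCT116 cells exposed to compound for 72 h. Viability read by MTS assay and IC50 derived from it.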

[5] = test system: A2780; experiment: In vitro cytotoxicity against the paclitaxel sensitive […]; format: functional, cell-based; conditions: Homo sapiens
[6] = species: Homo sapiens; experiment: Compound was evaluated for the inhibition of tubulin polymerization; format: functional
Summary of the method: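 Tubulin polymerization followed by optical density. The value is the compound concentration giving a change of 0.01 OD/h, divided by the corresponding concentration of paclitaxel.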

[7] = Compound was evaluated for the median survival time of compound treated mice to that of median survival time of the control mice at a dose of 100 mg/kg/injection; format: functional
Summary of the method: (§1)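 Balb/c × DBA/2 F1 hybrid mice implanted intraperitoneally with a 2% (w/v) brei of M109 lung carcinoma. Treatment was by intraperitoneal injection on days 5 and 8 post-implant. Survival was followed daily to about 75–90 days, with an untreated control group in each experiment. %T/C = median survival of treated mice / median survival of controls × 100.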

[8] = Compound was evaluated for the median survival time of compound treated mice to that of median survival time of the control mice at a dose of 200 mg/kg/injection; format: functional; summary of the method: as §1

`CC(=O)O[C@H]1[C@@H]2CO[C@@H]2[C@@H]2OCOCC(C)(C)COCO[C@H]3C(=O)[C@@]2(C)[C@@H]1[C@H](OC(=O)c1ccccc1)[C@]1(O)C[C@H](OC(=O)[C@H](O)[C@@H](NC(=O)c2ccccc2)c2ccccc2)C(C)=C3C1(C)C` gave a R/S ratio [1] of 23, a T/C [2] of 118% and a R/S ratio [3] of 11. The IC50 [4] was 17.2 nM, the IC50 [5] was 18 nM and the Tubulin [6] was 2.87.

Molecule `CC(=O)O[C@H]1[C@@H]2CO[C@@H]2[C@@H]2OCOCCOC(=O)O[C@H]3C(=O)[C@@]2(C)[C@@H]1[C@H](OC(=O)c1ccccc1)[C@]1(O)C[C@H](OC(=O)[C@H](O)[C@@H](NC(=O)c2ccccc2)c2ccccc2)C(C)=C3C1(C)C` has a R/S ratio [1] of 32, a R/S ratio [3] of 31 and an IC50 [4] of 1.9 nM. The IC50 [5] was 2.1 nM and the Tubulin [6] was 0.73.

Work on `CC(=O)O[C@H]1[C@@H]2CO[C@@H]2[C@@H]2OCOCCOCO[C@H]3C(=O)[C@@]2(C)[C@@H]1[C@H](OC(=O)c1ccccc1)[C@]1(O)C[C@H](OC(=O)[C@H](O)[C@@H](NC(=O)OC(C)(C)C)c2ccccc2)C(C)=C3C1(C)C` yielded a R/S ratio [1] of 6, a R/S ratio [3] of 12 and a T/C [7] of 190%. For the same molecule, the IC50 [4] was 0.8 nM, the IC50 [5] was 18.5 nM and the Tubulin [6] was 0.67.

With `CC(=O)O[C@H]1[C@@H]2CO[C@@H]2[C@@H]2OCOCCOCO[C@H]3C(=O)[C@@]2(C)[C@@H]1[C@H](OC(=O)c1ccccc1)[C@]1(O)C[C@H](OC(=O)[C@H](O)[C@@H](NC(=O)c2ccccc2)c2ccccc2)C(C)=C3C1(C)C` the R/S ratio [1] was 15, the R/S ratio [3] was 10 and the IC50 [4] was 3 nM. For the same molecule, the IC50 [5] was 2.6 nM, the Tubulin [6] was 1.49 and the T/C [8] was 174%.
